Experimental data taken from ChEMBL document CHEMBL5661985, “In silico design of novel probes for the atypical opioid receptor MRGPRX2” (Nat Chem Biol, 2017).
pEC50, pKi: −log10 of the molar value. Active and inactive are the calls of the source. No cut-off for these calls is given here.

Key:
[1] = biological target: T1, Mas-related G-protein coupled receptor member X2 (Homo sapiens) (UniProt Q96LB1); experiment: Agonist activity at MRGPRX2 receptor in human LAD2 cells assessed as increase in degranulation at 10 uM incubated for 30 mins by beta-hexosaminidase assay relative to control; assay type: functional, cell-based; details: filed as agonist
T1 sequence (whole entry): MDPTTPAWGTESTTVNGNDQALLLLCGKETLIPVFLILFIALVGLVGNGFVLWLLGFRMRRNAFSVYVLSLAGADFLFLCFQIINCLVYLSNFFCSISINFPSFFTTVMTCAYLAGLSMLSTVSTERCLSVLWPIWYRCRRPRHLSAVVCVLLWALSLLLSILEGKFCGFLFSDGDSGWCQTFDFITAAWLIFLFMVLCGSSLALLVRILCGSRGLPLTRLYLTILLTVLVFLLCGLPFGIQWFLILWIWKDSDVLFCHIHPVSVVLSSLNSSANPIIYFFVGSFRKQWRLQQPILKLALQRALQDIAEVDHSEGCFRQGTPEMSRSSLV
Outline: (§1)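 β-Hexosaminidase release: LAD2 cells in fresh medium 18 h, washed in Tyrode's buffer pH 7.4, 10,000 cells/well; drug (single concentration or 8-point curve) added in triplicate, 30 min 37°C; supernatant and Triton X-100 lysate each reacted with NAG in citrate pH 4.5 for 90 min 37°C, stopped with carbonate pH 10, A405; % release = released/total ×100, minus vehicle.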

[2] = biological target: T1, Mas-related G-protein coupled receptor member X2 (Homo sapiens); experiment: Agonist activity at MRGPRX2 receptor in human LAD2 cells assessed as increase in degranulation at 10 uM incubated for 30 mins in presence of IgE by beta-hexosaminidase assay relative to control; assay type: functional, cell-based; details: filed as agonist; outline: as §1
[3] = biological target: T1, Mas-related G-protein coupled receptor member X2 (Homo sapiens); experiment: Agonist activity at MRGPRX2 receptor in human LAD2 cells transfected with MRGPRX2 siRNA assessed as increase in degranulation incubated for 30 mins by beta-hexosaminidase assay; assay type: functional, cell-based
Outline: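 LAD2 cells (1.2 million/well) transfected with 25 nM MRGPRX2 siRNA pool or non-targeting pool, 72 h; 200,000 cells taken for β-hexosaminidase assay with EC80 concentration of agonist, 30 min 37°C; knockdown checked by qRT-PCR on 1 million cells; fold change % degranulation versus DMSO; two-way ANOVA with Sidak test.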

[4] = biological target: Delta-type opioid receptor (Homo sapiens, UniProt P41143); experiment: Displacement of [3H]-Naltrindole from DOR (unknown origin)
Delta-type opioid receptor, sequence (P41143 whole entry): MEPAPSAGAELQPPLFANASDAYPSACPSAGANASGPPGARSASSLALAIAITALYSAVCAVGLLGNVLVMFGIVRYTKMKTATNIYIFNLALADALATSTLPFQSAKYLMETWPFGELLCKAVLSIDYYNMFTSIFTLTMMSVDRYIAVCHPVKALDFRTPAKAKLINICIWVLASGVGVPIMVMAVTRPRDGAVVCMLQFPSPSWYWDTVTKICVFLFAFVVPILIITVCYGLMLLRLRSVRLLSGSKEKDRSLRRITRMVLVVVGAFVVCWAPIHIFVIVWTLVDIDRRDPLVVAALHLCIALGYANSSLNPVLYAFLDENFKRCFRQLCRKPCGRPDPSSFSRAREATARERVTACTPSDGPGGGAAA

[5] = biological target: T1, Mas-related G-protein coupled receptor member X2 (Homo sapiens); experiment: Agonist activity at MRGPRX2 receptor in human LAD2 cells assessed as increase in intracellular calcium release by FLIPR assay; assay type: functional, cell-based; details: filed as agonist
Outline: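 LAD2 human mast cells seeded 50,000/well in Tyrode's buffer with calcium dye, 1 h before drug; 10 s baseline, drug added, fluorescence followed 120 s; expressed as fold calcium release over baseline; n=3 in triplicate.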

[6] = biological target: T2, Mas-related G-protein coupled receptor member X2 (Homo sapiens, UniProt Q96LB1); experiment: Agonist activity at N-terminal Flag-tagged human MRGPRX2 receptor expressed in tetracycline-induced FLP-IN/T-REX 293 cells assessed as increase in intracellular calcium release by FLIPR assay; assay type: functional, cell-based
T2 sequence (Q96LB1 whole entry): T1 sequence (whole entry)

[7] = biological target: T1, Mas-related G-protein coupled receptor member X2 (Homo sapiens); experiment: Agonist activity at MRGPRX2 receptor in human LAD2 cells assessed as increase in degranulation incubated for 30 mins by beta-hexosaminidase assay; assay type: functional, cell-based; details: filed as agonist; outline: as §1
[8] = biological target: T2, Mas-related G-protein coupled receptor member X2; experiment: Agonist activity at MRGPRX2 (unknown origin) expressed in HTLA cells assessed as induction of beta-arrestin 2 recruitment incubated for 18 to 24 hrs by PRESTO-Tango assay; assay type: functional, cell-based
[9] = biological target: T1, Mas-related G-protein coupled receptor member X2 (Homo sapiens); experiment: Agonist activity at N-terminal Flag-tagged human MRGPRX2 receptor expressed in HEK-T cells assessed as increase in intracellular calcium release by FLIPR assay; assay type: functional, cell-based; details: HEK-T cell
Outline: (§2)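 FLIPR calcium: FLP-IN/T-REX HEK-293-T stable line with N-terminal FLAG codon-optimized receptor, induced 24 h with 1 μg/mL tetracycline in 1% dialyzed FBS (uninduced cells as control); FLIPR calcium dye plus 2.5 mM probenecid 1 h 37°C; 10 s baseline, then drug in HBSS/20 mM HEPES/probenecid pH 7.4, 16-point curve 10 μM to 0.003 nM; fluorescence 120 s; fold over basal, n=3 triplicate.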

[10] = biological target: T1, Mas-related G-protein coupled receptor member X2 (Homo sapiens); experiment: Agonist activity at N-terminal Flag-tagged human MRGPRX2 receptor expressed in tetracycline-induced HEK-T cells assessed as increase in intracellular calcium release by FLIPR assay; assay type: functional, cell-based; details: HEK-T cell, filed as agonist; outline: as §2
Mu-type opioid receptor = Mu-type opioid receptor (Homo sapiens, UniProt P35372); experiment: Displacement of [3H]-DAMGO from MOR (unknown origin)
Mu-type opioid receptor, sequence (P35372 whole entry): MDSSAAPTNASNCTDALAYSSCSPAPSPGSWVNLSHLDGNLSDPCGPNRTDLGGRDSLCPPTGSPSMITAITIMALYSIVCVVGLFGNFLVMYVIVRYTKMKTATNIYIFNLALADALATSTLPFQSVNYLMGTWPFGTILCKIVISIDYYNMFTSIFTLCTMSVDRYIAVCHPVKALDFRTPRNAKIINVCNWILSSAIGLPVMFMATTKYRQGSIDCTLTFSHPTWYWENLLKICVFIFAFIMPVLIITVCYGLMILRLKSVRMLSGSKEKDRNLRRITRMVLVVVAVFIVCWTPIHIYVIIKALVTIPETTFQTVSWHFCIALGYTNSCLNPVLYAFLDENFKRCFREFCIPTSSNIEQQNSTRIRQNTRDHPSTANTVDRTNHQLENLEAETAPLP

[11] = biological target: T1, Mas-related G-protein coupled receptor member X2 (Homo sapiens); experiment: Agonist activity at MRGPRX2 receptor in human LAD2 cells assessed as increase in degranulation incubated for 30 mins in presence of naloxone by beta-hexosaminidase assay; assay type: functional, cell-based; outline: as §1
[12] = biological target: Kappa-type opioid receptor (Homo sapiens, UniProt P41145); experiment: Displacement of [3H]-Diprenorphine from KOR (unknown origin)
Kappa-type opioid receptor, sequence (P41145 whole entry): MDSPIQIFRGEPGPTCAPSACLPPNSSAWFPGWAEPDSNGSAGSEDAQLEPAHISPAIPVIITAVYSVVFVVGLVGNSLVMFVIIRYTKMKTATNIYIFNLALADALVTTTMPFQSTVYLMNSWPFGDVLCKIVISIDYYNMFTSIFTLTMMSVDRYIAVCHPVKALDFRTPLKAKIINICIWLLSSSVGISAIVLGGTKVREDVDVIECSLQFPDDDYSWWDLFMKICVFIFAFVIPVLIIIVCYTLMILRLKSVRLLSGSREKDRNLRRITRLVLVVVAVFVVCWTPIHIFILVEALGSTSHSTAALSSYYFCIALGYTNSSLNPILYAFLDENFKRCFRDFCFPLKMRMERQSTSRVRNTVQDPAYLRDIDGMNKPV

[13] = biological target: Beta-1 adrenergic receptor (Homo sapiens) (UniProt P08588); experiment: Agonist activity at ADRB1 receptor (unknown origin); assay type: functional
Outline: (§3)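 PRESTO-Tango β-arrestin2 recruitment; HTLA cells (HEK-T stably expressing β-arrestin2-TEV and tTA-dependent luciferase) transfected by calcium phosphate with receptor-Tango construct, replated next day at 20,000 cells/well; compounds in HBSS/20 mM HEPES/0.3% BSA pH 7.4, 18–24 h; Bright-Glo luminescence after 15 min RT, read as RLU; ≥2-fold over basal scored active.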

[14] = biological target: 5-hydroxytryptamine receptor 1A (Homo sapiens) (UniProt P08908); experiment: Agonist activity at HTR1A receptor (unknown origin); assay type: functional; outline: as §3
[15] = biological target: T1, Mas-related G-protein coupled receptor member X2 (Homo sapiens); experiment: Agonist activity at MRGPRX2 (unknown origin) expressed in HTLA cells assessed as induction of beta-arrestin 2 recruitment <100 uM incubated for 18 to 24 hrs by PRESTO-Tango assay; assay type: functional, cell-based; details: filed as agonist, time 18-24 hrs
Outline: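 β-arrestin2 recruitment by PRESTO-Tango: HTLA cells transiently transfected (calcium phosphate) with codon-optimized MRGPRX2-Tango (WT or point mutant) or MRGPRB2-Tango, plated next day 20,000 cells/well on poly-L-lysine; drug in HBSS/20 mM HEPES/0.3% BSA pH 7.4 for 18–24 h; Bright-Glo luminescence (RLU); curves n=3 in triplicate, mutants n=4 in triplicate.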

[16] = biological target: Cannabinoid receptor 2 (Homo sapiens) (UniProt P34972); experiment: Agonist activity at CNR2 receptor (unknown origin); assay type: functional; outline: as §3
Cannabinoid receptor 2 (Homo sapiens), sequence (P34972 whole entry): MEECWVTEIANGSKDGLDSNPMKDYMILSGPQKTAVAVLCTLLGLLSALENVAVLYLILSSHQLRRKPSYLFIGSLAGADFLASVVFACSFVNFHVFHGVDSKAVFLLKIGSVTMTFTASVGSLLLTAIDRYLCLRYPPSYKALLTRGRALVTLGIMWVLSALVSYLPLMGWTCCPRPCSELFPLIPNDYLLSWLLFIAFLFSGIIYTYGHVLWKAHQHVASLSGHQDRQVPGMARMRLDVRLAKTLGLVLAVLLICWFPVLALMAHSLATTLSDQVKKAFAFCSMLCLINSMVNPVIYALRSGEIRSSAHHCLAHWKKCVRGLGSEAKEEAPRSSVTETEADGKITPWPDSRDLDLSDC

[17] = biological target: Glucagon-like peptide 1 receptor (Homo sapiens) (UniProt P43220); experiment: Agonist activity at GLP1R (unknown origin); assay type: functional; outline: as §3
[18] = biological target: Beta-3 adrenergic receptor (Homo sapiens) (UniProt P13945); experiment: Agonist activity at ADRB3 receptor (unknown origin); assay type: functional; outline: as §3
[19] = biological target: Lutropin-choriogonadotropic hormone receptor (Homo sapiens) (UniProt P22888); experiment: Agonist activity at LHCGR (unknown origin); assay type: functional; outline: as §3
Lutropin-choriogonadotropic hormone receptor (Homo sapiens), sequence (P22888 whole entry): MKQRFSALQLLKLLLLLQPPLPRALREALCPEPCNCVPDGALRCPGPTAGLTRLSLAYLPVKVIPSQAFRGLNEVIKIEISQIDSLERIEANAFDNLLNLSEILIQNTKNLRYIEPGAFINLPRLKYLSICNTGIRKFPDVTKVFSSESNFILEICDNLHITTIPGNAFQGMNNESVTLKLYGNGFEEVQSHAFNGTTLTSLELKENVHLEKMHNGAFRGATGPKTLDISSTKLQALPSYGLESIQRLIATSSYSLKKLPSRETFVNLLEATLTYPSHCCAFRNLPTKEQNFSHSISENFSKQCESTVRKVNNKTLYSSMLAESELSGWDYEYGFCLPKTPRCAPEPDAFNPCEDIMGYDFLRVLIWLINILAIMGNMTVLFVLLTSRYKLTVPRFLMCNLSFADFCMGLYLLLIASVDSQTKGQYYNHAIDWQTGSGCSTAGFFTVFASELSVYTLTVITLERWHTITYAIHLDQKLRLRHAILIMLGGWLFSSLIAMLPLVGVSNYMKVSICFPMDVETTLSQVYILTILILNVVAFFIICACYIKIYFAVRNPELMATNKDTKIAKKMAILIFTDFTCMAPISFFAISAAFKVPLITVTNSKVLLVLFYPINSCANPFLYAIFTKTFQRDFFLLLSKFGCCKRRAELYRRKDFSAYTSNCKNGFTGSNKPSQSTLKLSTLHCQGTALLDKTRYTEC

[20] = biological target: Alpha-1B adrenergic receptor (Homo sapiens) (UniProt P35368); experiment: Agonist activity at ADRA1B receptor (unknown origin); assay type: functional; outline: as §3
[21] = biological target: Glucose-dependent insulinotropic receptor (Homo sapiens) (UniProt Q8TDV5); experiment: Agonist activity at GPR119 receptor (unknown origin); assay type: functional; outline: as §3
Glucose-dependent insulinotropic receptor (Homo sapiens), sequence (Q8TDV5 whole entry): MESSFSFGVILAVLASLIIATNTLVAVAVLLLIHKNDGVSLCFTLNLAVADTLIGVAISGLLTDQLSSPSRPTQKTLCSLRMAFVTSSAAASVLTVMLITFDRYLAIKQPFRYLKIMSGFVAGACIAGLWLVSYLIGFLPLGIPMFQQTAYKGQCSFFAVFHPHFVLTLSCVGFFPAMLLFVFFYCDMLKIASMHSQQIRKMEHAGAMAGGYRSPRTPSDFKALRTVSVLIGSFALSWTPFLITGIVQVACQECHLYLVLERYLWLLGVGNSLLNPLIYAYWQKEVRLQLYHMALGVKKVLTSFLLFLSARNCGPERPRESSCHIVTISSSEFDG

[22] = biological target: Alpha-1A adrenergic receptor (Homo sapiens) (UniProt P35348); experiment: Agonist activity at ADRA1A receptor (unknown origin); assay type: functional; outline: as §3
[23] = biological target: Pituitary adenylate cyclase-activating polypeptide type I receptor (Homo sapiens) (UniProt P41586); experiment: Agonist activity at ADCYAP1 receptor (unknown origin); outline: as §3
[24] = biological target: T1, Mas-related G-protein coupled receptor member X2 (Homo sapiens); experiment: Agonist activity at N-terminal Flag-tagged human MRGPRX2 receptor expressed in tetracycline-induced FLP-IN/T-REX 293 cells assessed as increase in intracellular calcium release <100 uM by FLIPR assay; assay type: functional, cell-based; details: filed as agonist; outline: as §2
[25] = biological target: Muscarinic acetylcholine receptor M2 (Homo sapiens) (UniProt P08172); experiment: Agonist activity at CHRM2 receptor (unknown origin); assay type: functional; outline: as §3
Muscarinic acetylcholine receptor M2 (Homo sapiens), sequence (P08172 whole entry): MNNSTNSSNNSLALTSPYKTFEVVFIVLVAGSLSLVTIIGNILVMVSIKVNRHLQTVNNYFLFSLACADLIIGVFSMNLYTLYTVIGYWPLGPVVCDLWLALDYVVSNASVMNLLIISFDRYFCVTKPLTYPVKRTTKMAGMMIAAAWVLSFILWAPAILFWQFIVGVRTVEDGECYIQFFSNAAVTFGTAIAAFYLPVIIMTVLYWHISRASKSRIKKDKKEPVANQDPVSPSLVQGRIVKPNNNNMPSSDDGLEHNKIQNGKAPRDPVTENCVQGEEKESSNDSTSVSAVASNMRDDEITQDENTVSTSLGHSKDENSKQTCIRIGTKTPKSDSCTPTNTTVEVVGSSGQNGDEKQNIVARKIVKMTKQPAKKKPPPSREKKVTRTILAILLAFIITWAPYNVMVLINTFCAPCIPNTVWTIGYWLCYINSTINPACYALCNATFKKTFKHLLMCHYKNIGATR

[26] = biological target: Type-1 angiotensin II receptor (Homo sapiens) (UniProt P30556); experiment: Agonist activity at AGTR1 receptor (unknown origin); assay type: functional; outline: as §3
[27] = biological target: Gastrin-releasing peptide receptor (Homo sapiens) (UniProt P30550); experiment: Agonist activity at GRPR (unknown origin); assay type: functional; outline: as §3
[28] = biological target: Melanin-concentrating hormone receptor 2 (Homo sapiens) (UniProt Q969V1); experiment: Agonist activity at MCHR2 receptor (unknown orgini); assay type: functional; outline: as §3
[29] = biological target: Prosaposin receptor GPR37 (Homo sapiens) (UniProt O15354); experiment: Agonist activity at GPR37 receptor (unknown origin); assay type: functional; outline: as §3
Prosaposin receptor GPR37 (Homo sapiens), sequence (O15354 whole entry): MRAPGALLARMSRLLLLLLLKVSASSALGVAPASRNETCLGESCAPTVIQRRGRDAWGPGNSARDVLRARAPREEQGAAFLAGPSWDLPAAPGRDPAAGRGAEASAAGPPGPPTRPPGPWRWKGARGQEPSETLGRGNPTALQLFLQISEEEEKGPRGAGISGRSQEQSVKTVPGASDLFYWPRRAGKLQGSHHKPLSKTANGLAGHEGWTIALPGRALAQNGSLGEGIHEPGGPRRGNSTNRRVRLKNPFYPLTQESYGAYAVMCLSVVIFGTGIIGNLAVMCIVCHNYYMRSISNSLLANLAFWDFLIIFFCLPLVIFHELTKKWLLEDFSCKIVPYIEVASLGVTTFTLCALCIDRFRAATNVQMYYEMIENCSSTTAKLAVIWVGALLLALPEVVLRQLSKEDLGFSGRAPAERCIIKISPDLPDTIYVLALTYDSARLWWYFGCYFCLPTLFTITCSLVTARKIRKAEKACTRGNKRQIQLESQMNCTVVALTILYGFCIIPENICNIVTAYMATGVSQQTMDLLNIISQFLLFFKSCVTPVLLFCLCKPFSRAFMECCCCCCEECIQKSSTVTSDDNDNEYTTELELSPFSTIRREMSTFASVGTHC

[30] = biological target: 5-hydroxytryptamine receptor 2A (Homo sapiens) (UniProt P28223); experiment: Agonist activity at HTR2 receptor (unknown origin); assay type: functional; outline: as §3
[31] = biological target: D(4) dopamine receptor (Homo sapiens) (UniProt P21917); experiment: Agonist activity at DRD4 receptor (unknown origin); assay type: functional; outline: as §3
D(4) dopamine receptor (Homo sapiens), sequence (P21917 whole entry): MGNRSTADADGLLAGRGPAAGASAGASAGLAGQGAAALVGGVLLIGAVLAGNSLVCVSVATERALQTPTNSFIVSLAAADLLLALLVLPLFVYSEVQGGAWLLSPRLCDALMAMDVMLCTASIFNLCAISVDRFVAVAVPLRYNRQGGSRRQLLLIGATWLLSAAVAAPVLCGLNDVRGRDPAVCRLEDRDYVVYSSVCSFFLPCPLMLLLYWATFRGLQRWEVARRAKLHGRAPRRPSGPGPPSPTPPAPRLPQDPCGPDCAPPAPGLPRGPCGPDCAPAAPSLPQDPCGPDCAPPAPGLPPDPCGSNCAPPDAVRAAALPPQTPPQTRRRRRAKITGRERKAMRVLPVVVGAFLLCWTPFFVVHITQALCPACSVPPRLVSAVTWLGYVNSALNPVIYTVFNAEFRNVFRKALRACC

[32] = biological target: Proteinase-activated receptor 2 (Homo sapiens) (UniProt P55085); experiment: Agonist activity at F2R-L1 receptor (unknown origin); outline: as §3
Proteinase-activated receptor 2 (Homo sapiens), sequence (P55085 whole entry): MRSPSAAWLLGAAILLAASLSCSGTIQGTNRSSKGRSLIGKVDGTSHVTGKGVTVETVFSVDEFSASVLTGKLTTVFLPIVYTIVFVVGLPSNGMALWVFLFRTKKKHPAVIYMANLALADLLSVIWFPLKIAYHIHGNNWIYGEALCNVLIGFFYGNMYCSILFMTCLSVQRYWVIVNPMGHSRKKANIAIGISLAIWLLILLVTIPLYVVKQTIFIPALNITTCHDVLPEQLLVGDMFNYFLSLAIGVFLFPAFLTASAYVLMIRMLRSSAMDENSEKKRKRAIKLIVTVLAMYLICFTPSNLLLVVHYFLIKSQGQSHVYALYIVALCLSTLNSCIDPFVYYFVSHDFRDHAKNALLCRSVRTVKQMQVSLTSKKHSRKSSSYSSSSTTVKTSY

[33] = biological target: Alpha-2C adrenergic receptor (Homo sapiens) (UniProt P18825); experiment: Agonist activity at ADRA2C receptor (unknown origin); outline: as §3
[34] = biological target: G-protein coupled receptor 15 (Homo sapiens) (UniProt P49685); experiment: Agonist activity at GPR15 receptor (unknown origin); assay type: functional; outline: as §3
G-protein coupled receptor 15 (Homo sapiens), sequence (P49685 whole entry): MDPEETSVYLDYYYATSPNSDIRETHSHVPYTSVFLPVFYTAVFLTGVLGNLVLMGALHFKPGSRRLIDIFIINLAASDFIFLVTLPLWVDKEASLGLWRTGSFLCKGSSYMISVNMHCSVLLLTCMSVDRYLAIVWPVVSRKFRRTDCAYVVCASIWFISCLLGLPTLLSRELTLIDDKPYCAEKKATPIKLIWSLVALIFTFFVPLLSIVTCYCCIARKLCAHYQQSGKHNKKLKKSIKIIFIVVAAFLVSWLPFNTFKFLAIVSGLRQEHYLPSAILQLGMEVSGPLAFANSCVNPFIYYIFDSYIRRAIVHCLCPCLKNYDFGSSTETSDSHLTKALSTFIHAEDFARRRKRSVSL

[35] = biological target: Alpha-1D adrenergic receptor (Homo sapiens) (UniProt P25100); experiment: Agonist activity at ADRA1D receptor (unknown origin); assay type: functional; outline: as §3

## CN1CCC2(c3cccc(O)c3)Cc3nc4ccccc4cc3CC2C1 (racemic)
[1]
  Activity: 70%
[2]
  Activity: 70%
[3]
  Activity: inactive
[4]
  pEC50: 7.88
  pKi: 8.53
[5]
  Activity: Active
[6]; read-out: EC50
  pEC50: 6.13
[6]; read-out: pEC50 (converted)
  EC50: 646 nM
[7]
  Activity: Active
[8]; read-out: pEC50 (converted)
  EC50: 1820 nM
[9]
  Activity: inactive
[10]
  Activity: Active
Mu-type opioid receptor
  pEC50: 6.49
  pKi: 6.62
[11]
  Activity: inactive
[12]
  pEC50: 4.05
  pKi: 4.66

## CN(C)[C@H]1CCN(c2cc(-c3ccccc3)nc3ccnn23)C1 [(S)-ZINC-3573]
[13]
  Activity: inactive
[14]
  Activity: inactive
[15]
  Activity: Active
[16]
  Activity: inactive
[17]
  Activity: inactive
[18]
  Activity: inactive
[19]
  Activity: inactive
[20]
  Activity: inactive
[21]
  Activity: inactive
[22]
  Activity: inactive
[23]
  Activity: inactive
[24]
  Activity: Active
[25]
  Activity: inactive
[26]
  Activity: inactive
[8]; read-out: EC50
  pEC50: < 4.00
[27]
  Activity: inactive
[28]
  Activity: inactive
[29]
  Activity: inactive
[30]
  Activity: inactive
[31]
  Activity: inactive
[32]
  Activity: inactive
[33]
  Activity: inactive
[34]
  Activity: inactive
[35]
  Activity: inactive
